In ChEMBL document CHEMBL4251667, “Ribemansides A and B, TRPC6 Inhibitors from Ribes manshuricum That Suppress TGF-β1-Induced Fibrogenesis in HK-2 Cells” (J Nat Prod, 2018):
Calls of active or inactive are those of the source. No cut-off for these calls is given here.

Experiments:
HK-2 [1] = assay: Inhibition of TGFbeta1-induced epithelial-mesenchymal transition in human HK2 cells assessed as reduction in alpha-SMA expression at 30 uM measured after 36 hrs by Western blot analysis; assay type: functional, cell-based
HK-2 [2] = assay: Inhibition of TGFbeta1-induced epithelial-mesenchymal transition in human HK2 cells assessed as reduction in fibronectin release at 30 uM measured after 36 hrs by ELISA; assay type: functional, cell-based
[3] = molecular target: T1, Short transient receptor potential channel 6 (Mus musculus, UniProt Q61143); assay: Inhibition of mouse TRPC6 expressed in HEK293 cells assessed as reduction in M085-induced intracellular calcium flux pretreated for 5 mins followed by M085 addition measured after 300 secs by Fluo-8AM dye based FLIPR assay; assay type: cell-based
T1 sequence (Q61143 whole entry): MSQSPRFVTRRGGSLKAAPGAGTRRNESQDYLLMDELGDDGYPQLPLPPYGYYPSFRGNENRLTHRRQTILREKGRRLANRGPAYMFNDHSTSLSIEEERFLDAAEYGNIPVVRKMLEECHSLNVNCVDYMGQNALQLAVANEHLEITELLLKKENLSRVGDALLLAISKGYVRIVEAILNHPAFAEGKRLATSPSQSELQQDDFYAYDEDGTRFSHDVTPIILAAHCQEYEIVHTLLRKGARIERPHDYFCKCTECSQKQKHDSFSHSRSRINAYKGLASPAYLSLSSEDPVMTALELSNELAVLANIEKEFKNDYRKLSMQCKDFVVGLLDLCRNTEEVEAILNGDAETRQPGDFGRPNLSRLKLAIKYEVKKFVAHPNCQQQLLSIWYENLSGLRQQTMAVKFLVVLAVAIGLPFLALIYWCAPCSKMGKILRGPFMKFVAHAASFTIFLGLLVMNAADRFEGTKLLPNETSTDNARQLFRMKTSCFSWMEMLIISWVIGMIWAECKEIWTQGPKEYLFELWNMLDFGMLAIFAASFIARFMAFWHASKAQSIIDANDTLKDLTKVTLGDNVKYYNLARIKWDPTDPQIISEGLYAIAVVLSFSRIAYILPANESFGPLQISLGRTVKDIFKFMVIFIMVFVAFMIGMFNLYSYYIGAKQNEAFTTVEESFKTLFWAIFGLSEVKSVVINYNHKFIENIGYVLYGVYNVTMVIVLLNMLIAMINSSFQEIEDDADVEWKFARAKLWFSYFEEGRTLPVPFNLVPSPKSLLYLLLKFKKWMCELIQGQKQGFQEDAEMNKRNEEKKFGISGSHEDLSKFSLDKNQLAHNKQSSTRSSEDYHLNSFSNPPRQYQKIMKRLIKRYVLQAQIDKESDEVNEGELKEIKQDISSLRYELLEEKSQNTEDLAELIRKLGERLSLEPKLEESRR
Procedure, shortened: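 HEK-293 cells stably expressing mouse TRPC6, on poly-D-lysine plates (~20 000 cells/well), cultured 6 h. Loaded with 4 μM Fluo-8/AM for 45 min, washed. FLIPR read: baseline 30 s, then compound or vehicle 5 min, then M085 (1 μM). Signal expressed as F/F0; AUC over 300 s after M085 used for concentration–response. Twice, each in triplicate.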

HK-2 [4] = assay: Inhibition of TGFbeta1-induced epithelial-mesenchymal transition in human HK2 cells assessed as reversal of spindle-like morphology at 30 uM measured after 36 hrs; assay type: functional, cell-based
Procedure, shortened: (§1)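 HK-2 cells kept in RPMI 1640 with 2 mg/mL NaHCO3, 10% FBS and 10 mM HEPES, then seeded at 6000 (96-well) or 40 000 (12-well) cells/well. Treated in serum-free medium with TGF-β1 (5 ng/mL), with or without test agent, for 36 h. Morphology scored as cell length/width ratio (n = 40). Run twice, each in duplicate.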

HK-2 [5] = assay: Effect on morphological changes in human HK2 cells at 1 uM measured after 36 hrs; assay type: ADME, cell-based; settings: hk-2, 36 h
HK-2 [6] = assay: Inhibition of TGFbeta1-induced epithelial-mesenchymal transition in human HK2 cells assessed as reduction in fibronectin release measured after 36 hrs by ELISA; assay type: functional, cell-based
HK-2 [7] = assay: Inhibition of TGFbeta1-induced epithelial-mesenchymal transition in human HK2 cells assessed as reversal of spindle-like morphology measured after 36 hrs; assay type: functional, cell-based; procedure, shortened: as §1
HK-2 [8] = assay: Inhibition of TGFbeta1-induced epithelial-mesenchymal transition in human HK2 cells assessed as reduction in alpha-SMA expression measured after 36 hrs by Western blot analysis; assay type: functional, cell-based
HK-2 [9] = assay: Effect on basal alpha-SMA expression in human HK2 cells at 1 uM after 36 hrs by Western blot analysis; assay type: ADME, cell-based; settings: hk-2, 36 h

Row | SMILES | inhibition (HK-2 [1]) | inhibition (HK-2 [2]) | IC50 [3] [µM] | inhibition (HK-2 [4]) | Activity (HK-2 [5]) | inhibition (HK-2 [6]) | inhibition (HK-2 [7]) | inhibition (HK-2 [8]) | Activity (HK-2 [9])
1 | N#C/C(=C\CO)CO[C@@H]1O[C@H](COC(=O)c2ccc(O)cc2)[C@@H](O)[C@H](O)[C@H]1O | Active | Active | 24.5 | Active | – | – | – | – | –
2 | Cl.Cl.N#Cc1ccc(O[C@@H]2c3ccccc3C[C@H]2N2CCC[C@@H](N)C2)c(Cl)c1 | – | – | – | – | Non-Toxic | Dose-dependent effect | Dose-dependent effect | Dose-dependent effect | Non-Toxic
3 | COc1cc(C(=O)OC[C@H]2O[C@@H](OC/C(C#N)=C/CO)[C@H](O)[C@@H](O)[C@@H]2O)ccc1O | Active | Active | 25.6 | Active | – | – | – | – | –
